# Data published in ChEMBL document CHEMBL1153615, “Antiproliferative activity of arborescidine alkaloids and derivatives” (Eur J Med Chem, 2009).
# Key:
# MRC5 = experiment: Cytotoxicity against human MRC5 cells after 3 days by MTT assay; assay type: cell-based; conditions: MRC5, 72 h
# Procedure, shortened: (§1)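 Human ATCC lines (MRC-5 normal lung fibroblasts, AGS gastric adenocarcinoma, HL-60 leukemia, SK-MES-1 lung cancer, J82 bladder carcinoma) seeded at 50,000 cells/mL in 96-well plates. Compounds added one day later in medium at 0 up to 100 µM for 3 days. Read-out by MTT reduction against untreated controls, with etoposide as reference. IC50 reported for S- and R-configured compounds.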
# AGS = experiment: Cytotoxicity against human AGS cells after 3 days by MTT assay; assay type: functional, cell-based; conditions: 72 h; procedure, shortened: as §1
# J82 = experiment: Cytotoxicity against human J82 cells after 3 days by MTT assay; assay type: functional, cell-based; conditions: J82, 72 h; procedure, shortened: as §1
# SK-MES-1 = experiment: Cytotoxicity against human SKMES1 cells after 3 days by MTT assay; assay type: functional, cell-based; conditions: SK-MES-1, 72 h; procedure, shortened: as §1
# HL-60 = experiment: Cytotoxicity against human HL60 cells after 3 days by MTT assay; assay type: functional, cell-based; conditions: HL-60, 72 h; procedure, shortened: as §1
# KB = experiment: Cytotoxicity against human KB cells at 30 uM; assay type: functional
SMILES,IC50 (MRC5) [µM],IC50 (AGS) [µM],IC50 (J82) [µM],IC50 (SK-MES-1) [µM],IC50 (HL-60) [µM],Activity (KB) [%]
C=CCCC[C@H]1c2[nH]c3ccccc3c2CCN1C(=O)OC,> 100,> 100,> 100,> 100,> 100,–
C=CCCCC1c2[nH]c3ccccc3c2CCN1C (stereo not given),42.2,34.5,76.4,58.6,> 100,–
CN1CCc2c3n(c4cc(Br)ccc24)C=CCC[C@@H]31,> 100,> 100,45.5,91.3,> 100,100
C=CCCCC1=NCCc2c1[nH]c1ccccc21,44.6,40.3,47.6,36.1,> 100,–
COC(=O)N1CCc2c([nH]c3ccccc23)[C@@H]1CCCC(O)CO (stereo not given in full),> 100,63.1,> 100,88.3,> 100,–
CN1CCc2c3n(c4cc(Br)ccc24)[C@@H](O)CCC[C@@H]31,31.9,30.9,> 100,> 100,> 100,100
C=CCCC[C@@H]1NCCc2c1[nH]c1ccccc21,20.1,14.3,25.7,19.1,69.3,–
COC(=O)N1CCc2c3n(c4cc(Br)ccc24)[C@@H](O)CCC[C@@H]31,60,22.8,16.4,18.1,> 100,–
COC(=O)N1CCc2c3n(c4ccccc24)[C@@H](O)CCC[C@@H]31,35.7,16.8,72.8,25.1,96.6,–
C=CCCCC1=NCCc2c1[nH]c1cc(Br)ccc21,40.1,26.9,39.3,39.7,> 100,–
C=CCCCC1c2[nH]c3cc(Br)ccc3c2CCN1C (stereo not given),78.9,69.9,78.8,75.8,> 100,–
C=CCCC[C@@H]1NCCc2c1[nH]c1cc(Br)ccc21,18.1,8.8,18.9,12.7,> 100,–
COC(=O)N1CCc2c([nH]c3cc(Br)ccc23)[C@@H]1CCCC=O,53.6,21.4,74.9,48.2,99.4,–
COC(=O)N1CCc2c([nH]c3cc(Br)ccc23)[C@@H]1CCCC(O)CO (stereo not given in full),> 100,> 100,> 100,> 100,> 100,–
Brc1ccc2c3c([nH]c2c1)[C@@H]1CCCCN1CC3 [ARBORESCIDINE A],71.6,65.3,> 100,> 100,34.5,100
CN1CCc2c3n(c4ccccc24)[C@@H](O)CCC[C@@H]31 [DESBROMOARBORESCIDINE C],> 100,> 100,> 100,> 100,> 100,–
CN1CCc2c3n(c4ccccc24)C=CCC[C@@H]31 [DESBROMOARBORESCIDINEB],62.6,41.7,29.5,32.3,> 100,–
COc1cc([C@@H]2c3cc4c(cc3[C@@H](O[C@@H]3O[C@@H]5CO[C@@H](C)O[C@H]5[C@H](O)[C@H]3O)[C@H]3COC(=O)[C@H]23)OCO4)cc(OC)c1O [ETOPOSIDE],–,–,2.5,2.8,–,–
